# In PubChem BioAssay:
# Values without a mark were called inactive. Inconclusive results are not listed. The source made the active and inactive calls.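 The calls were made as follows, unless noted: active = growth inhibition above 25% in both replicates, a cutoff set 3 SD above the mean; inconclusive = above 25% in only one replicate; inactive = the rest.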
# Key:
# [1] = S. cerevisiae growth inhibition in permissive medium (OD615), pilot counter-assay for S. cerevisiae lifespan shortening project, permissive growth control (AID 705); settings: OD615, 24 h, at 10 µM, active compounds read high
# How it was run: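 Test system: Saccharomyces cerevisiae strain carrying genetically modified DeaD replicative-lifespan system; buffer or medium: SC raffinose/galactose permissive medium; dosing: one dose 10 µM, DMSO 0.25% final; times: 24 h exposure, 30 °C; measured by: OD at 615 nm; read-out basis: growth inhibition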
# [2] = S. cerevisiae growth inhibition in restrictive medium, OD615, pilot screen, restrictive growth control, yeast lifespan reduction project (AID 706;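 active = growth inhibition above a set limit, 3 SD over mean compound inhibition, in both replicates, cut at about 43% in these data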;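 also: modified DeaD lifespan yeast strain shifted to restrictive glucose medium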); settings: OD615, 48 h, at 10 µM, active compounds read high
# How it was run: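 material = engineered S. cerevisiae DeaD strain | buffer or medium = glucose-based CSMM-D restrictive medium | dosing = one concentration, 10 µM final, 0.25% DMSO | schedule = 4 h pre-growth plus 48 h compound exposure, 30 °C | detection = OD615 absorbance reading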
# [3] = doxorubicin toxicity protection in MRP-1 cells – H69AR cells, CellTiter-Glo, duplicate, MRP-1 activator project, pilot screen (AID 807;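 active = viability increase at or above a cutoff of the median across tested compounds plus 3 SD, cut at about 8.5% in these data, passing the limit was not always enough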;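 also: compound pretreatment 18-22 h then 72 h combined with doxorubicin; 0% = doxorubicin alone and 100% = vehicle without doxorubicin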); settings: H69AR viability with doxorubicin, CellTiter-Glo luminescence; at 10 µM; active compounds read high
# [4] = viability of HCT116 without oncogenic beta-catenin – human colon tumor cells, pilot screen (AID 823;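 active = cell viability at or below a set limit in both duplicate runs, the limit being the all-compound median minus 4 SD, cut at about 23% in these data, passing the limit was not always enough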;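 also: 0% = wells killed by 20 µM Hyamine and 100% = untreated DMSO cell wells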); settings: HCT116 beta-catenin knockout viability, CellTiter-Glo, 60 h; at 10 µM; active compounds read low
# [5] = viability of PTEN-null HCT116 cells – cell-based, HCT116 clonal line, CellTiter-Glo, pilot screen (AID 824;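 active = viability at or below 27.92% in each of two runs, the all-compound median minus 4 SD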;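 also: 0% = 20 µM Hyamine control and 100% = vehicle cell control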); settings: HCT116 PTEN-deleted viability, 60 h, at 10 µM, active compounds read low
# [6] = RAM pathway blockade in budding yeast – dse1pr::URA3 reporter, 5-FOA selection, pilot screen (AID 869;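 active = inhibition over a set limit, the all-compound mean plus 3 SD, in both replicate runs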;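 also: 0% = DMSO wells with no growth and 100% = 10 µM 1-NA-PP1 with full growth; RAM network block rescues cells from 5-FOA so hits raise OD615 growth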); settings: S. cerevisiae dse1pr::URA3 5-FOA growth, OD615, 2 d; at 10 µM; active compounds read high; strain carries analog-sensitive mutant Cbk1 kinase
SMILES,growth inhibition [1],growth inhibition [2],viability increase [3],viability [4],viability [5],inhibition [6]
Cn1c(SCc2ccccc2Cl)nnc1-c1cnccn1,-2.59%,-7.88%,-1.15%,103%,102%,2.44%
COc1ccc2cc(CCNC(=O)c3ccc(Br)o3)c(=O)[nH]c2c1,-10.1%,-17%,-2.65%,95.9%,90.3%,1.84%
O=C(CCS(=O)(=O)c1cccc2nonc12)N1CCN(c2ccc(F)cc2)CC1,-6.7%,-0.575%,0.64%,96.3%,96.2%,1.71%
CCOc1ccc(-c2nc(CSCC(=O)N3CCN(c4cccc(OC)c4)CC3)c(C)o2)cc1,5.25%,19.7%,-2.52%,34%,47.4%,1.53%
N#CCCN1CCN(C(=S)c2ccc(-c3cccc(Cl)c3)o2)CC1,-12.9%,22.7%,-0.32%,76.9%,83%,1.51%
O=C(Cn1c(=O)sc2ccccc21)NCc1ccccn1,1.44%,-6.78%,-1.78%,104%,93.4%,1.19%
CC1CCN(c2nc3c(c(=O)[nH]c(=O)n3C)n2CCCc2ccccc2)CC1,-15.8%,-41.8%,-3.5%,79.9%,72.9%,1.45%
O=C1C2CCCN2C(c2ccc(F)cc2)N1c1ccc(Cl)cc1 (centres undefined),-13%,-0.82%,-2.59%,76.5%,67.8%,3.84%
C=CCSc1nnc2c(n1)OC=Nc1ccccc1-2,-4.68%,29.7%,2.06%,97.9%,101%,3.17%
Cn1c(=O)oc2cc(S(=O)(=O)N3CCC(C(=O)NCC4COc5ccccc5O4)CC3)ccc21 (centres undefined),-17.2%,-19.6%,0.66%,103%,96.8%,3.92%
COc1cc(/C=C/C2=NC(=O)C(C)(C)O2)ccc1O,-1.35%,6.79%,-7.42%,65.9%,71.9%,0.485%
Cc1ccc(Cl)cc1N1CCN(C(=O)CCS(=O)(=O)c2cccc3nonc23)CC1,3.25%,-4.52%,-3.47%,79.5%,75.4%,0.805%
CCC1(C)Cc2ccccc2-c2nc3n(c(=O)c21)CCCCC3 (centres undefined),-8.71%,-14.2%,-1.36%,88.1%,–,4.02%
O=C(c1cc(C2CC2)on1)N1CCN(c2ccc(F)cc2)CC1,-18.2%,-26.9%,-1.75%,96.8%,92.4%,1.9%
CC(C)n1c(C(=O)OCC(=O)NCc2ccc3c(c2)OCO3)cc2sccc21,-10.2%,-12.8%,-6.26%,53.4%,–,2.71%
C=C(C)Cn1c(SCC(=O)O)nnc1-c1ccc(C(C)(C)C)cc1,-15.7%,-4.97%,0.28%,–,101%,1%
Cc1cccc(N2CCN(C(=O)c3cc4c(=O)n(C)c5ccccc5c4n3C)CC2C)c1 (centres undefined),-3.86%,3.15%,-4.81%,–,–,1.81%
Cc1noc(/C=C/N(C)C)c1S(=O)(=O)N1CCCC(C(=O)NCc2ccc(F)cc2)C1 (centres undefined),-4.61%,-8.86%,–,90.1%,85.8%,–
Cc1cccc(-c2noc(CN(C(=O)c3c(-c4ccccc4Cl)noc3C)C(C)C)n2)c1,-13.9%,-13%,-3.28%,44.3%,49.4%,0.585%
COc1cc2c(cc1OC)C(c1ccccc1)N(C(=O)c1ccco1)CC2 (centres undefined),-21.2%,-17.6%,-3.16%,68.4%,63.5%,2.55%
CSc1nc(NCCOCCO)c2sc3nc(-c4ccco4)c4c(c3c2n1)CCC4,-7.22%,0.84%,-4.7%,81.3%,–,1.51%

SMILES,growth inhibition [1],growth inhibition [2],viability increase [3],viability [4],viability [5],inhibition [6]
C1=C(c2ccccc2)CCN(c2nc3ccccc3n3cnnc23)C1,-7.88%,11.2%,-3.98%,90.4%,86.8%,0.34%
O=C(O)c1ccc(CSc2nnc(COc3ccc(Cl)cc3Cl)o2)cc1,10.6%,20.2%,2.94%,103%,94.1%,1.22%
COc1cc2[nH]c(=O)n(Cc3ccc(C(=O)NCC4CCCO4)cc3)c(=O)c2cc1OC (centres undefined),-14.9%,-17.9%,-3.55%,90.2%,–,3.56%
CCOC(=O)c1ccc(NC(=O)c2ccc(C)c(S(=O)(=O)N3CCOCC3)c2)cc1,-7.03%,-5.64%,-3.41%,12.8% (active),–,0.87%
N#CC1=C2SCN(c3ccccc3)CN2C(=O)CC1c1ccccc1Cl (centres undefined),6.17%,–,-5.58%,97.2%,82.5%,2.58%
COc1ccc(N(CC(=O)NCCSc2ccccn2)S(C)(=O)=O)cc1Cl,-5.09%,-6.72%,-3.81%,–,97.3%,1.44%
Cc1c(C(=O)NCc2cccs2)oc2ccc(S(=O)(=O)N3CCOCC3)cc12,-0.625%,-4.37%,-4.32%,79.6%,–,0.46%
COc1cc(C2CC(=O)c3c([nH]c(C(=O)OCCOC(C)C)c3C)C2)cc(OC)c1OC (centres undefined),-15.2%,-28.2%,-2.78%,–,42.7%,1.85%
CCCCn1c(Oc2ccc(C(=O)OC)cc2)nc2c1c(=O)n(C)c(=O)n2C,-10.3%,-3.88%,-2.52%,84.1%,84.1%,0.085%
Cc1ccc(-c2nc3cnccn3c2Nc2ccc3c(c2)OCCO3)o1,-11.4%,-5.81%,-5.2%,92.4%,–,1.19%
C=CCn1c(SCc2cc(=O)n3ccsc3n2)nc2scc(C3CC3)c2c1=O,-3.27%,-5.57%,-3.7%,–,91.8%,2.79%
COc1ccc(Nc2nc(N)nc(CN3CCC(Cc4ccccc4)CC3)n2)cc1,6.83%,-0.085%,-6.58%,–,35.8%,0.1%
COC(=O)c1c(-c2ccc(F)cc2)csc1NC(=O)c1ccco1,-27.6%,0.595%,1.29%,78.5%,–,1.12%
Cc1c(/C=N/n2cnnc2)c2ccccc2n1CCOc1ccc(Cl)cc1,3.74%,17.6%,-4.25%,–,90%,4.12%
N#CCSc1n[nH]c2nc3c(c(=O)n12)C1(CCCC1)Cc1ccccc1-3,-1.95%,28%,4.21%,102%,–,2.08%
CCN(CC)S(=O)(=O)c1cc(-c2nnc(-c3ccc(Br)cc3)o2)ccc1Cl,-10.3%,-14.6%,1.36%,–,41.7%,2.41%
COc1ccc(C(=O)/C=C/Nc2cc(C)on2)cc1,-11.9%,-11.9%,-0.71%,–,97%,–
O=C(NCc1ccc2c(c1)OCO2)c1nnc(Cc2ccc(F)cc2)o1,-1.76%,9.91%,0.87%,105%,97.1%,3.56%
N#Cc1c(NC(=O)CCCN2C(=O)c3ccccc3C2=O)oc(-c2ccccc2)c1-c1ccccc1,-1.81%,1.75%,2.13%,101%,94.7%,-0.33%
Clc1ccc(Cc2nnc(-c3cccs3)o2)cc1,-0.04%,5.1%,4.43%,106%,95.9%,0.935%
CCOC(=O)C1CCN(C(=O)Nc2ccc(Cl)cc2)CC1,-17.2%,-13.1%,1.32%,96.7%,102%,-0.18%
